These results are taken from PMC3403534 (Journal of Biomolecular Screening, 2009).

Assay [1] concerns the target T1, TNAP (Homo sapiens, UniProt P05186).
T1 sequence (P05186 18-501 limits assumed): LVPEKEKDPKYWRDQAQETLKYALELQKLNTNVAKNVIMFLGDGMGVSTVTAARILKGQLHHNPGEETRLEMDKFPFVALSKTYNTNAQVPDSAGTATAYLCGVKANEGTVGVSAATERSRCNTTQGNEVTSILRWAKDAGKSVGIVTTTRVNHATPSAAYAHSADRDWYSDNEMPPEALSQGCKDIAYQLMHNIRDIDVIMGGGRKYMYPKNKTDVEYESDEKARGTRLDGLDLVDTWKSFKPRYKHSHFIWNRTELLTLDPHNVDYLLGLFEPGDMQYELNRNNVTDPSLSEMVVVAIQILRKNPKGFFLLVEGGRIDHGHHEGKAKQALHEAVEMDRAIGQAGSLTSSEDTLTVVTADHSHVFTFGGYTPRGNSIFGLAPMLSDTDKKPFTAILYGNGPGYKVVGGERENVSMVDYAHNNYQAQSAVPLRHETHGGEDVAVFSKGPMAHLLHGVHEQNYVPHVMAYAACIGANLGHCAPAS
Nature of the assay: Luminescent TNAP assay with CDP-star substrate. The class given is biochemical.

For a further assay, the target named is PLAP (Homo sapiens, UniProt P05187). Nature of the assay: Luminescent PLAP selectivity assay. The settings on record: read-out: SDCCG panel IC50 PLAP, 85 µM CDP-star. The class given is biochemical. Summed up: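 Run as an analogue of the luminescent TNAP assay: CDP-star held at the PLAP Km. The TNAP version used 100 mM DEA-HCl pH 9.8, 1 mM MgCl2 and 20 uM ZnCl2, with luminescence read after 30 min at room temperature. Percent inhibition was computed against negative and positive control wells. Dose-response data were fitted to the Hill equation for IC50, excluding nephelometrically precipitating concentrations.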

The target in another assay is T2, IAP (Homo sapiens, UniProt P09923).
T2 sequence (P09923 20-503 limits assumed): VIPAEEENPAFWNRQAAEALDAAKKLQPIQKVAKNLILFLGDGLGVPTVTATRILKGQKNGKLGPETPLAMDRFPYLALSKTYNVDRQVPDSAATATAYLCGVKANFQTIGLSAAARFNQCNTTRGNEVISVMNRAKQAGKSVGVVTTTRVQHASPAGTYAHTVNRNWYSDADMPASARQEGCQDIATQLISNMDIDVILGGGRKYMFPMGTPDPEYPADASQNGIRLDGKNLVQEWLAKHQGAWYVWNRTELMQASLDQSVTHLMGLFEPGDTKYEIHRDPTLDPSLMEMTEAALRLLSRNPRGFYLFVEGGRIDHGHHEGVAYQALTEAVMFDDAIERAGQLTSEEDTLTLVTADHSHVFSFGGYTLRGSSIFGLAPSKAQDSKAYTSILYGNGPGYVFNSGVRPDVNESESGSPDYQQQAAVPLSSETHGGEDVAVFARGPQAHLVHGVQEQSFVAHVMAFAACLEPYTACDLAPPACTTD
Nature of the assay: Luminescent IAP selectivity assay. The class given is biochemical. The settings on record: read-out: SDCCG panel IC50 IAP, […] CDP-star.

Assay [2] addresses T1, TNAP. The settings on record: ref Fishman and Sie, 1971; Van Belle, 1976; Farley et al., 1980; cited from earlier work.
For assay [3], the target named is T1, TNAP. It is filed as biochemical. The settings on record: for MOI vs CDP*: mode of inhibition with respect to CDP-star (UC uncompetitive, C competitive); for MOI vs DEA: mode of inhibition with respect to DEA (C competitive, NC non-competitive).
Assay [4] has as its target T1, TNAP. Kind of assay: Colorimetric TNAP assay, pNPP substrate, absorbance at 405 nm. The settings on record: colorimetric assays, 1 M DEA, compared with luminescent assay. The class given is biochemical.
The mark [5] stands for this setting: read-out: IC50 SAR-Lumi, dry powder compounds, 100 mM DEA.
The mark [6] stands for this setting: read-out: SDCCG panel IC50 TNAP.

Read-outs that look alike come from different tables or passages of the source.

PLAP, sequence (P05187 23-506 limits assumed): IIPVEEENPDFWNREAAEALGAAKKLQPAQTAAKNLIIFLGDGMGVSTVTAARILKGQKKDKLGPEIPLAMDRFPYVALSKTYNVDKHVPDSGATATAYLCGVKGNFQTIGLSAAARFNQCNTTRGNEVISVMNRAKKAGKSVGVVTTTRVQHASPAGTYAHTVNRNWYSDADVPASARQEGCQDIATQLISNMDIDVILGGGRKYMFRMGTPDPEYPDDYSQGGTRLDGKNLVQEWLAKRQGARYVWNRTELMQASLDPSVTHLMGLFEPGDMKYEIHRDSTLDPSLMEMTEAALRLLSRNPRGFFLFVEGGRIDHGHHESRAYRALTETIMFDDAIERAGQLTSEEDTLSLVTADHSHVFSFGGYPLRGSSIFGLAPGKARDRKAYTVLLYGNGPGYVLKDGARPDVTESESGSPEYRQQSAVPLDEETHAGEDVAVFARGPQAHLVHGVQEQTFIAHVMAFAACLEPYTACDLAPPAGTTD

Regarding `COc1ccc(C)cc1S(=O)(=O)Nc1cccnc1` [MLS-0010847], the IC50 on TNAP [1] (setting [5]) was 926 nM; at TNAP [1] (setting [6]), 926 nM; on PLAP, above 100000 nM; on IAP it was above 100000 nM.

In the case of `NC(N)=NCCCC[C@H](N)C(=O)O` [L-homoarginine], the “Mode of inhibition of TNAP by known inhibitors” value at TNAP [2] is reported as “inhibited uncompetitively”.

Regarding `O=c1cc(-c2cccc3ccccc23)[nH][nH]1` [MLS-0039961], the IC50 on TNAP [1] (setting [5]) is 4620 nM; at PLAP it was above 100000 nM; at IAP, above 100000 nM. Also, the “MOI vs CDP*” value at TNAP [3] is “competitive with CDP-star”. Also, the “MOI vs DEA” value on TNAP [3] was “non-competitive”.

With `O=C(O)c1cc(-c2ccccc2Cl)n[nH]1` [MLS-0005718], the IC50 at TNAP [1] (setting [5]) is 743 nM; at TNAP [1] (setting [6]), 743 nM; on PLAP, above 100000 nM; at IAP, 43500 nM. Moreover, the “MOI vs CDP*” value on TNAP [3] is “competitive with CDP-star”. In addition, at TNAP [3], the “MOI vs DEA” value is “competitive mechanism”.

Consider `O=C1C2CC=CCC2C(=O)N1c1n[nH]c(Cc2ccccc2)n1` (stereo not shown) [MLS-0067142], for which the IC50 amounted to 186 nM at TNAP [1] (setting [5]), 186 nM at TNAP [1] (setting [6]), 3140 nM at PLAP and 539 nM on IAP. For the same molecule, the “MOI vs CDP*” value at TNAP [3] was “competitive with CDP-star”. Besides, the “MOI vs DEA” value on TNAP [3] is given as “competitive mechanism”.

Consider `COc1ccc(OC)c(S(=O)(=O)Nc2ccc(O)c(Sc3ncn[nH]3)c2)c1` [MLS-0043574], for which, on TNAP [4], the “Activity in the colorimetric assay” value is “inactive”.

For the molecule `COc1ccc(OC)c(S(=O)(=O)Nc2cnc3ccccc3c2)c1` [MLS-0038949], the IC50 on PLAP was above 100000 nM.

As for `c1ccc([C@H]2CN3CCSC3=N2)cc1` [levamisole], on TNAP [2], the “Mode of inhibition of TNAP by known inhibitors” value is reported as “inhibited uncompetitively”.

Broadly, the IC50 is the concentration needed to halve the response being measured.
